This assay is filed under the species Mus musculus. Nature of the assay: Antitumor activity against transplanted tumor sarcoma 180 expressed as effective dose. It is filed as functional. The gist of the method:
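Male ICR mice, five weeks old, implanted s.c. in the axilla with 5×10^6 sarcoma 180 cells. Starting 24 h after implant, compounds were given orally once daily for 7 consecutive days as a suspension in 0.5% CMC with 0.1% Tween 80. Seven mice per dose. Tumors were excised and weighed on day 10, and inhibition was taken from treated/control tumor weight.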

Each structure is given as a SMILES string.

As usually defined, the ED50 is the dose that gives a 50% effect, or the effect in half of the subjects. For `Cc1ccccc1COC[C@H]1O[C@@H](n2cc(C(F)(F)F)c(=O)[nH]c2=O)C[C@@H]1O`, the ED50 was over 40 mg/kg/day.
The value for `O=c1[nH]c(=O)n([C@H]2C[C@H](OCc3ccc(Cl)cc3)[C@@H](CO)O2)cc1C(F)(F)F` was under 10 mg/kg/day.
In the case of `COc1ccc(COC[C@H]2O[C@@H](n3cc(C(F)(F)F)c(=O)[nH]c3=O)C[C@@H]2O)cc1`, the ED50 was over 40 mg/kg/day.
The value for `Cc1cccc(CO[C@H]2C[C@H](n3cc(C(F)(F)F)c(=O)[nH]c3=O)O[C@@H]2CO)c1` was 36 mg/kg/day; that for `Cc1cccc(COC[C@H]2O[C@@H](n3cc(C(F)(F)F)c(=O)[nH]c3=O)C[C@@H]2O)c1` was 28 mg/kg/day.
The value for `Cc1ccccc1CO[C@H]1C[C@H](n2cc(C(F)(F)F)c(=O)[nH]c2=O)O[C@@H]1CO` was 40 mg/kg/day; that for `CCOC[C@H]1O[C@@H](n2cc(C(F)(F)F)c(=O)n(C(=O)c3ccccc3)c2=O)C[C@@H]1O` was 23 mg/kg/day; that for `O=C(c1ccccc1)n1c(=O)c(C(F)(F)F)cn([C@H]2C[C@H](OCc3ccccc3)[C@@H](CO)O2)c1=O` was 26 mg/kg/day.
The value for `CCO[C@H]1C[C@H](n2cc(C(F)(F)F)c(=O)[nH]c2=O)O[C@@H]1CO` was 15 mg/kg/day.
Consider `CCO[C@H]1C[C@H](n2cc(C(F)(F)F)c(=O)n(C(=O)c3ccccc3)c2=O)O[C@@H]1CO`, for which the ED50 came out at 37 mg/kg/day.
The value for `O=c1[nH]c(=O)n([C@H]2C[C@H](OCc3ccccc3)[C@@H](COCc3ccccc3)O2)cc1C(F)(F)F` was over 40 mg/kg/day; that for `CCOC[C@H]1O[C@@H](n2cc(C(F)(F)F)c(=O)[nH]c2=O)C[C@@H]1O` was 14 mg/kg/day; that for `O=c1[nH]c(=O)n([C@H]2C[C@H](O)[C@@H](COCc3ccc(Cl)cc3)O2)cc1C(F)(F)F` was 14 mg/kg/day.
The value for `O=c1[nH]c(=O)n([C@H]2C[C@H](OCc3ccccc3)[C@@H](CO)O2)cc1C(F)(F)F` was 13 mg/kg/day; that for `CCO[C@H]1C[C@H](n2cc(F)c(=O)[nH]c2=O)O[C@@H]1CO` was over 40 mg/kg/day.
`O=c1[nH]c(=O)n([C@H]2C[C@H](OCc3ccccc3)[C@@H](CO)O2)cc1F` gave a 50% effective dose (ED50) of 12 mg/kg/day.
The value for `CCOC[C@H]1O[C@@H](n2cc(F)c(=O)[nH]c2=O)C[C@@H]1O` was 39 mg/kg/day; that for `O=c1c(C(F)(F)F)cn([C@H]2C[C@H](O)[C@@H](CO)O2)c(=O)n1Cc1ccccc1` was over 40 mg/kg/day.
The value for `O=c1[nH]c(=O)n([C@H]2C[C@H](O)[C@@H](COCc3ccccc3)O2)cc1C(F)(F)F` was 15 mg/kg/day; that for `COc1ccc(CO[C@H]2C[C@H](n3cc(C(F)(F)F)c(=O)[nH]c3=O)O[C@@H]2CO)cc1` was over 40 mg/kg/day; that for `O=c1[nH]c(=O)n([C@H]2C[C@H](O)[C@@H](COCc3ccccc3)O2)cc1F` was 16 mg/kg/day.
The value for `O=c1nc(OCc2ccccc2)c(C(F)(F)F)cn1[C@H]1C[C@H](O)[C@@H](CO)O1` was over 40 mg/kg/day.
`CCOC[C@H]1O[C@@H](n2cc(C(F)(F)F)c(=O)[nH]c2=O)C[C@@H]1OCC` came in with an ED50 of 25 mg/kg/day.
The value for `O=C(c1ccccc1)n1c(=O)c(C(F)(F)F)cn([C@H]2C[C@H](O)[C@@H](COCc3ccccc3)O2)c1=O` was 26 mg/kg/day; that for `O=c1[nH]c(=O)n([C@H]2C[C@H](O)[C@@H](CO)O2)cc1F` [FLOXURIDINE] was 84 mg/kg/day.
The value for `O=c1[nH]c(=O)n([C@H]2C[C@H](O)[C@@H](CO)O2)cc1C(F)(F)F` [TRIFLURIDINE] was 63 mg/kg/day.

(Values after ChEMBL document CHEMBL1124607, “Studies on antitumor agents. 8. Antitumor activities of O-alkyl derivatives of 2'-deoxy-5-(trifluoromethyl)uridine and 2'-deoxy-5-fluorouridine” (1989).)
